Columns and labels:
[1] = Half life in RPMI media at 1 uM by HPLC analysis in presence of fetal bovine serum; format: ADME; details: cattle
Summary of the method: (§1)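 Compound added from DMSO stock to pre-heated RPMI 1640 (1.8 mL) plus 0.2 mL human AB male serum or FBS, or to 2 mL RPMI alone, at final 1 or 10 μM. Samples analysed by HPLC at pH 9.5 (formic acid/ammonia in acetonitrile/water), with conversion taken from the substrate/internal standard peak ratio. Run in triplicate; half-lives ± SD.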

[2] = Half life in RPMI media at 10 uM by HPLC analysis in presence of human blood serum; format: ADME; summary of the method: as §1
[3] = Half life in RPMI media at 1 uM by HPLC analysis in presence of human blood serum; format: ADME; summary of the method: as §1
[4] = Selectivity ratio of IC50 for MEF to IC50 for human SK-MEL-2 cells; format: cell-based; details: mouse (MEF) and human (SK-MEL-2 cells), MEF and SK-MEL-2 cells; read-out: Ratio IC50
[5] = system: MEF; assay: Antiproliferative activity against MEF after 72 hrs by MTT assay; format: cell-based; details: Mus musculus
[6] = Selectivity ratio of IC50 for MEF to IC50 for human HeLa cells; format: cell-based; details: mouse (MEF) and human (HeLa cells), read-out: Ratio IC50
[7] = system: SK-MEL-2; assay: Antiproliferative activity against human SK-MEL-2 cells after 72 hrs by MTT assay in presence of 5% FBS; format: functional, cell-based; details: SK-MEL-2, 72 h
Summary of the method: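 SK-MEL2 grown with reduced serum (5% FBS) to slow proliferation. Compounds added in DMSO (0.1% final), followed by a 72 h MTT proliferation assay.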

[8] = Dissociation constant, pKa of the compound; format: physicochemical
[9] = system: SK-MEL-2; assay: Selectivity ratio of IC50 for human SK-MEL-2 cells in presence of 5% FBS to IC50 for human SK-MEL-2 cells in presence of 10% FBS; format: functional
[10] = Antiproliferative activity against human Jurkat T cells after 72 hrs by MTT assay; format: functional, cell-based
Summary of the method: (§2)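 HeLa and SK-MEL2 grown in DMEM, Jurkat in RPMI 1640, each with 10% FBS and penicillin-streptomycin, at 37 °C and 5% CO2. Adherent cells seeded at 2000/well and left to recover overnight; Jurkat seeded at 5000/well with no recovery. Compound added in DMSO (0.1% final), then 72 h incubation and MTT readout.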

[11] = system: SK-MEL-2; assay: Antiproliferative activity against human SK-MEL-2 cells after 72 hrs by MTT assay in presence of 10% FBS; format: functional, cell-based; details: SK-MEL-2, 72 h; summary of the method: as §2
[12] = system: HeLa; assay: Antiproliferative activity against human HeLa cells after 72 hrs by MTT assay; format: functional, cell-based; summary of the method: as §2
[13] = system: Jurkat; assay: Immunosuppressive activity in human Jurkat T cells assessed as inhibition of IL-2 transcription; format: functional, cell-based
[14] = Antiproliferative activity against BAEC assessed as DNA synthesis level after 24 hrs by thymidine incorporation assay; details: Bos taurus
Summary of the method: (§3)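 Cells kept at 37 °C, 5% CO2 with penicillin-streptomycin and 10% FBS. Adherent lines seeded at 2000 cells/well and left to recover overnight; Jurkat seeded at 5000 cells/well with no recovery period. Compound added in DMSO (0.1% final, vehicle-only control) at 0.001–100 nM over 10 wells. DNA synthesis read out after 24 h. Mean IC50 from at least 3 independent assays.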

[15] = system: HaCaT; assay: Antiproliferative activity against human HaCaT cells assessed as DNA synthesis level after 24 hrs by thymidine incorporation assay; format: functional, cell-based; summary of the method: as §3
[16] = system: RKO; assay: Antiproliferative activity against human RKO cells assessed as DNA synthesis level after 24 hrs by thymidine incorporation assay; format: functional, cell-based; summary of the method: as §3
[17] = system: HeLa; assay: Antiproliferative activity against human HeLa cells assessed as DNA synthesis level after 24 hrs by thymidine incorporation assay; format: functional, cell-based; summary of the method: as §3
[18] = target: T1, DNA polymerase alpha catalytic subunit (Homo sapiens, UniProt P09884); assay: Inhibition of DNA polymerase-alpha (unknown origin) assessed as incorporation of Br(d)UTP by colorimetric analysis
T1 sequence (P09884 whole entry): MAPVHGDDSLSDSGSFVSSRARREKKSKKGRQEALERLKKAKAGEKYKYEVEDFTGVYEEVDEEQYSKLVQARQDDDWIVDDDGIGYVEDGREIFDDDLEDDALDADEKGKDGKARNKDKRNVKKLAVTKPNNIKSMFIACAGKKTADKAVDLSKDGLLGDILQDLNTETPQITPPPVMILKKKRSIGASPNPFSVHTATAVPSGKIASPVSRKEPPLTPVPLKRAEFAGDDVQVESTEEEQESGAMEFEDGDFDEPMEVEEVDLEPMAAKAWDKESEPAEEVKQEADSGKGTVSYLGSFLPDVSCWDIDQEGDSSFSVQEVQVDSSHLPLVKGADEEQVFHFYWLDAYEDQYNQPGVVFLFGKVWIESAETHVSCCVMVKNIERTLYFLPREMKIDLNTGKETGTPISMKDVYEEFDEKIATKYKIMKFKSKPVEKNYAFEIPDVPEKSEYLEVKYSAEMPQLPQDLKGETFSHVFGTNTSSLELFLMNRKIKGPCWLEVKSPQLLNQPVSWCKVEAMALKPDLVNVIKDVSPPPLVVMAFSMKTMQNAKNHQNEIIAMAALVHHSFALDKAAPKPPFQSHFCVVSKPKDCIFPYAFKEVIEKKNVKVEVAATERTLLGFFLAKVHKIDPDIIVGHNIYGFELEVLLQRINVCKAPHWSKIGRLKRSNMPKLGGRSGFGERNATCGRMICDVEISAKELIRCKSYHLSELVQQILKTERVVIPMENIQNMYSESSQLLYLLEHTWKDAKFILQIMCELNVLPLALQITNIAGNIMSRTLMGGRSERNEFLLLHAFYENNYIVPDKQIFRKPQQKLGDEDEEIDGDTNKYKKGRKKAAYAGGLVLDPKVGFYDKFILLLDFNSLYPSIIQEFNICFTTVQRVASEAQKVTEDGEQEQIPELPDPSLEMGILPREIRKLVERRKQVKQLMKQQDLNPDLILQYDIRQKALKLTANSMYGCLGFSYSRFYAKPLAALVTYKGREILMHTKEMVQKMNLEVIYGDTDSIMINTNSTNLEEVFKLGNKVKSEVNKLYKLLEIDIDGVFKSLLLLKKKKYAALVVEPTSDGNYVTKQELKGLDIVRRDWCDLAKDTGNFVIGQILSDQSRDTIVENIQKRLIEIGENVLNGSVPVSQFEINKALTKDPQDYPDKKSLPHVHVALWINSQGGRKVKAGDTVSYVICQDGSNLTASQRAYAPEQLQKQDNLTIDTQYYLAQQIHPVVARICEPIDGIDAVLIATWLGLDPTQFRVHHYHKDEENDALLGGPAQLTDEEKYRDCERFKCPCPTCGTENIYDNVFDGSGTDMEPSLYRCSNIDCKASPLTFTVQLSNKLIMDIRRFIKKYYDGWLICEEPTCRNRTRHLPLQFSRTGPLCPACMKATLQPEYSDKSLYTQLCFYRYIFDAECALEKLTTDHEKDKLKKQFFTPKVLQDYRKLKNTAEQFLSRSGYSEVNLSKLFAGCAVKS

CC(/C=C/C(C)=C/[C@@H]1Cc2nc(cs2)CCCCC(=O)O[C@@H](C)C/C(C)=C/C=C\C(=O)O1)=C\CN(C)C
t1/2 [1]: 19.9 h | t1/2 [2]: 13 h | t1/2 [3]: 24 h | selectivity ratio [4]: 5 | IC50 [5]: > 50 nM | selectivity ratio [6]: 5 | IC50 [7]: 30 nM | pKa [8]: 11 | Ratio IC50 [9]: 2 | IC50 [10]: 11 nM | IC50 [11]: 13 nM | IC50 [12]: 9.8 nM | IC50 [13]: 0.81 nM | IC50 [14]: 1.97 nM | IC50 [15]: 0.9 nM | IC50 [16]: 1.2 nM | IC50 [17]: 4.5 nM | IC50 [18]: 3000 nM

From ChEMBL document CHEMBL3124904, “Second-generation derivatives of the eukaryotic translation initiation inhibitor pateamine A targeting eIF4A as potential anticancer agents” (Bioorg Med Chem, 2014)
